Laboratory results as given in ChEMBL document CHEMBL1158959, “Antitumor agents, 119. Kansuiphorins A and B, two novel antileukemic diterpene esters from Euphorbia kansui” (J Nat Prod, 1991).
≈ marks a conversion by molar mass, not a printed value. Calls of active or inactive are those of the source. The calls are words filed in the database; no cut-off is given here.

Legend:
[1] = system: SNB-75; assay: Cytotoxicity against human SNB75 cells; type: functional, cell-based
[2] = system: HL-60(TB); assay: Cytotoxicity against human HL-60(TB) cells; type: functional, cell-based
[3] = system: RPMI-7951; assay: Cytotoxicity against human RPMI7951 cells; type: functional, cell-based
[4] = system: HCC 2998; assay: Cytotoxicity against human HCC2998 cells; type: functional, cell-based
[5] = system: SNB-19; assay: Cytotoxicity against human SNB19 cells; type: functional, cell-based
[6] = Cytotoxicity against human NCI-H322 cells; type: functional, cell-based
[7] = system: OVCAR-5; assay: Cytotoxicity against human OVCAR5 cells; type: functional, cell-based
[8] = system: NCI-H23; assay: Cytotoxicity against human H23 cells; type: functional, cell-based
[9] = system: UO-31; assay: Cytotoxicity against human UO31 cells; type: functional, cell-based
[10] = system: Malme-3M; assay: Cytotoxicity against human MALME-3M cells; type: functional, cell-based
[11] = system: EKVX; assay: Cytotoxicity against human EKVX cells; type: functional, cell-based
[12] = system: NCI-H146; assay: Cytotoxicity against human NCI-H146 cells; type: functional, cell-based
[13] = system: SK-MEL-2; assay: Cytotoxicity against human SK-MEL-2 cells; type: functional, cell-based
[14] = system: P388; assay: In vivo antileukemic activity in mouse P388 cells at 0.1 mg/kg relative to control; type: functional
Method in brief: (§1)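 In vivo P-388 lymphocytic leukemia model run by standard National Cancer Institute procedures; activity is reported as T/C (%), treated relative to control.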

[15] = system: HOP-62; assay: Cytotoxicity against human HOP62 cells; type: functional, cell-based
[16] = system: SN12K1; assay: Cytotoxicity against human SN12K1 cells; type: functional, cell-based
[17] = system: NCI-H522; assay: Cytotoxicity against human NCI-H522 cells; type: functional, cell-based
[18] = system: K562; assay: Cytotoxicity against human K562 cells; type: functional, cell-based
[19] = system: A704; assay: Cytotoxicity against human A704 cells; type: functional, cell-based
[20] = system: OVCAR-8; assay: Cytotoxicity against human OVCAR8 cells; type: functional, cell-based
[21] = system: U-251; assay: Cytotoxicity against human U251 cells; type: functional, cell-based
[22] = system: NCI-H69; assay: Cytotoxicity against human H69 cells; type: functional, cell-based
[23] = system: MCF7; assay: Cytotoxicity against human MCF7 cells; type: functional, cell-based
[24] = system: NCI-H524; assay: Cytotoxicity against human NCI-H524 cells; type: functional, cell-based
[25] = system: DLD-1; assay: Cytotoxicity against human DLD1 cells; type: functional, cell-based
[26] = system: SK-MEL-5; assay: Cytotoxicity against human SK-MEL-5 cells; type: functional, cell-based
[27] = system: A498; assay: Cytotoxicity against human A498 cells; type: functional, cell-based
[28] = system: P388; assay: Cytotoxicity against adriamycin-resistant mouse P388 cells; type: functional, cell-based
[29] = system: SNB44; assay: Cytotoxicity against human SNB44 cells; type: functional, cell-based
[30] = system: NCI-H82; assay: Cytotoxicity against human H82 cells; type: functional, cell-based
[31] = system: H125; assay: Cytotoxicity against human H125 cells; type: functional, cell-based
[32] = system: MOLT-4; assay: Cytotoxicity against human MOLT4 cells; type: functional, cell-based
[33] = system: NCI/ADR-RES; assay: Cytotoxicity against human MCF7/ADR cells; type: functional, cell-based
[34] = system: SW-620; assay: Cytotoxicity against human SW620 cells; type: functional, cell-based
[35] = system: P388; assay: In vivo antileukemic activity in mouse P388 cells at 0.5 mg/kg relative to control; type: functional; method in brief: as §1

Compound: CCCCCCCCCCCCCCCC(=O)OCC1=C[C@@H]2C(=O)[C@]3(C=C(C)[C@H](OC(=O)C(C)C(C)C)[C@@]3(O)[C@@H]1O)[C@H](C)C[C@]1(OC(=O)CCCCCCCCCCC)[C@H]2C1(C)C (stereo not given in full) [KANSUIPHORIN A]
- Activity [1]: inactive
- IC50 [2]: 0.03 µg/mL (≈ 0.034 µM)
- IC50 [3]: 0.05 µg/mL (≈ 0.0566 µM)
- Activity [4]: inactive
- Activity [5]: inactive
- IC50 [6]: 0.33 µg/mL (≈ 0.374 µM)
- Activity [7]: inactive
- Activity [8]: inactive
- Activity [9]: inactive
- IC50 [10]: 0.32 µg/mL (≈ 0.362 µM)
- Activity [11]: inactive
- Activity [12]: inactive
- Activity [13]: inactive
- T/C [14]: >=176%
- IC50 [15]: 0.06 µg/mL (≈ 0.0679 µM)
- IC50 [16]: 0.07 µg/mL (≈ 0.0792 µM)
- Activity [17]: inactive
- IC50 [18]: 0.03 µg/mL (≈ 0.034 µM)
- IC50 [19]: 0.03 µg/mL (≈ 0.034 µM)
- Activity [20]: inactive
- Activity [21]: inactive
- Activity [22]: inactive
- Activity [23]: inactive
- Activity [24]: inactive
- Activity [25]: inactive
- IC50 [26]: 0.14 µg/mL (≈ 0.158 µM)
- IC50 [27]: 0.02 µg/mL (≈ 0.0226 µM)
- Activity [28]: inactive
- Activity [29]: inactive
- Activity [30]: inactive
- Activity [31]: inactive
- IC50 [32]: 0.13 µg/mL (≈ 0.147 µM)
- Activity [33]: inactive
- IC50 [34]: 0.08 µg/mL (≈ 0.0906 µM)

Compound: CCCCCCCCCCCCCCCC(=O)OC[C@@]12O[C@@H]1[C@@H]1C(=O)[C@]3(C=C(C)[C@H](OC(=O)C(C)C(C)C)[C@@]3(O)[C@@H]2O)[C@H](C)C[C@]2(OC(=O)CCCCCCCCCCC)[C@H]1C2(C)C (stereo not given in full) [KANSUIPHORIN B]
- T/C [35]: >=177%
